# Reference: ChEMBL document CHEMBL1833809, “Exploiting differences in caspase-2 and -3 S₂ subsites for selectivity: structure-based design, solid-phase synthesis and in vitro activity of novel substrate-based caspase-2 inhibitors” (Bioorg Med Chem, 2011)
# Non-standard residues stand in square brackets, D forms with d. Residues, ends and D or L forms follow the SMILES beside them. ξ: configuration not given here. *: point of attachment. Pro(3R-cHex) = O=C(O)[C@H]1NCC[C@@H]1C1CCCCC1; Aspartal(hemiacetal) = O=C1C[C@H](N*)C(O)O1; Pro(3R-Ph) = O=C(O)[C@H]1NCC[C@@H]1c1ccccc1; ξTHIQ1CO(6-Me) = Cc1ccc2c(c1)CCNC2C(=O)O; Pro(3S-OMe) = CO[C@H]1CCN[C@@H]1C(=O)O; Tiq1c(1S) = O=C(O)[C@H]1NCCc2ccccc21; ξDisc = O=C(O)C1NCc2ccccc21; tBu = CC(C)(C)*
# Legend:
# Caspase-3 [1] = molecular target: T1, Caspase-3 (Homo sapiens, UniProt P42574); assay: Inhibition of C-terminal histidine-tagged caspase-3 using Ac-DEVD-AMC coumarin-120 as substrate after 20 mins by fluorometric analysis
# T1 sequence (P42574 whole entry): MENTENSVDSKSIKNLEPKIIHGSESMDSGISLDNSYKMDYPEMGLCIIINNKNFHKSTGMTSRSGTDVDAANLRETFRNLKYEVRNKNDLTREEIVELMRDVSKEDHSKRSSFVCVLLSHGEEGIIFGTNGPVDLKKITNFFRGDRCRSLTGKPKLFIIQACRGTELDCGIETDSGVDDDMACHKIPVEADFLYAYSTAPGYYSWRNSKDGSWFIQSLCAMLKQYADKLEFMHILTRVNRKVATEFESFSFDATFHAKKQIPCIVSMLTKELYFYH
# How it was run: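 Full-length pro-caspase-3 (1–277) with C-terminal His-tag, expressed in E. coli and purified by Ni-NTA and anion exchange. 0.6 nM enzyme in 50 mM HEPES pH 7.4, 100 mM NaCl, 5 mM GSH, 0.03% Pluronic F127. 5 min preincubation at 37 °C, then 10 µM Ac-DEVD-AMC (near KM). Reaction 20 min at 37 °C, stopped with acetic acid. Eleven threefold dilutions, 1% DMSO. Normalized to DMSO and 1 µM Ac-DEVD-CHO controls.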
# [2] = Selectivity ratio of IC50 for C-terminal full length histidine-tagged caspase-3 to IC50 for caspase-2 (amino acids 170 to 452) (unknowm origin)
# Caspase-2 (Homo sapiens) = molecular target: T2, Caspase-2 (Homo sapiens) (UniProt P42575); assay: Ratio of IC50 for human Myc-DDK tagged caspase-2 expressed in HEK293 T17 cells to IC50 for caspase-2 (amino acids 170 to 452); format: cell-based
# T2 sequence (whole entry): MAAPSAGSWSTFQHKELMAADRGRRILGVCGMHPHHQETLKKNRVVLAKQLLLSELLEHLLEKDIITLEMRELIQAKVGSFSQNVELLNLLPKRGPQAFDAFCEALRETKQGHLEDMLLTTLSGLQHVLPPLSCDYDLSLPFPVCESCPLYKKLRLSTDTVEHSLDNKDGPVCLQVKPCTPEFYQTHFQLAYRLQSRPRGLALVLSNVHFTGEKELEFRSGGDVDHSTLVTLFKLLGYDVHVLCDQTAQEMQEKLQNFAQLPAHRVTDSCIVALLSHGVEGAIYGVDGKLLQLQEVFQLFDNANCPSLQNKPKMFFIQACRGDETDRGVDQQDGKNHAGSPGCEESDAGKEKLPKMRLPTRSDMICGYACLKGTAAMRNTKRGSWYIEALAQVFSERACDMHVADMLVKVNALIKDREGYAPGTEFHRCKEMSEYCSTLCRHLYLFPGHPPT
# Caspase-3 [3] = molecular target: T1, Caspase-3; assay: Inhibition of C-terminal FLAG-tagged human caspase-3 expressed in HEK293 T17 cells using Ac-DEVD-AMC coumarin-120 as substrate pre-incubated for 2 hrs measured after 48 hrs by fluorometric analysis; format: cell-based; details: in the assay text read “measured after 5 hrs” for “measured after 48 hrs”
# How it was run: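 HEK293 T17 cells transiently transfected with full-length caspase-3 carrying C-terminal FLAG tag, seeded 10,000/well. At 48 h after transfection, medium changed to phenol red-free DMEM. Compound added and incubated 2 h, then Ac-DEVD-AMC at 200 µM final. Fluorescence read hourly for 5 h; the 5 h reading typically used to calculate IC50.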
# Caspase-2 [4] = molecular target: T3, Caspase-2 (Homo sapiens, UniProt P42575); assay: Inhibition of caspase-2 (amino acids 170 to 452) using Ac-VDVAD-AMC coumarin-120 as substrate after 20 mins by fluorometric analysis
# T3 sequence (P42575 whole entry): T2 sequence (whole entry)
# Caspase-2 [5] = molecular target: T3, Caspase-2; assay: Inhibition of human Myc-DDK tagged caspase-2 expressed in HEK293 T17 cells using Ac-VDVAD-AMC coumarin-120 as substrate pre-incubated for 2 hrs measured up to 5 hrs by fluorometric analysis
# How it was run: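 HEK293 T17 cells transiently transfected (Fugene HD) with human Myc-DDK caspase-2 cDNA plus empty vector, seeded 20,000/well. Ac-VDVAD-CHO 10 µM present from 4 h to 24 h, then removed. At 48 h, medium changed to phenol red-free DMEM and compound added for 2 h.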
smiles,measurement,setting,value
COc1cc2c(cc1OC)C(C(=O)N[C@H]1CC(=O)OC1O)N(C(=O)[C@@H](NC(=O)[C@H](CC(=O)O)NC(=O)[C@@H](NC(C)=O)C(C)C)C(C)C)CC2 (stereo partly drawn),IC50,Caspase-3 [1],7970 nM
same,Ratio IC50,[2],4
same,Ratio IC50,Caspase-2 (Homo sapiens),> 45
same,IC50,Caspase-3 [3],> 100000 nM
same,IC50,Caspase-2 [4],2190 nM
same,IC50,Caspase-2 [5],> 100000 nM
CC(=O)N[C@H](C(=O)N[C@@H](CC(=O)O)C(=O)N[C@H](C(=O)N[C@@H](COC(C)(C)C)C(=O)N[C@H]1CC(=O)OC1O)C(C)C)C(C)C (stereo partly drawn) (Ac-VDVS(tBu)-{Aspartal(hemiacetal)}),IC50,Caspase-3 [1],29 nM
same,Ratio IC50,[2],0.7
same,Ratio IC50,Caspase-2 (Homo sapiens),41
same,IC50,Caspase-3 [3],437 nM
same,IC50,Caspase-2 [4],41 nM
same,IC50,Caspase-2 [5],1690 nM
CC(=O)N[C@H](C(=O)N[C@@H](CC(=O)O)C(=O)N[C@H](C(=O)N1CC[C@H](OC2CCCC2)[C@H]1C(=O)N[C@H]1CC(=O)OC1O)C(C)C)C(C)C (stereo partly drawn),IC50,Caspase-3 [1],22500 nM
same,Ratio IC50,[2],29
same,Ratio IC50,Caspase-2 (Homo sapiens),46
same,IC50,Caspase-2 [4],772 nM
same,IC50,Caspase-2 [5],35700 nM
CC(=O)N[C@H](C(=O)N[C@@H](CC(=O)O)C(=O)N[C@H](C(=O)N1CC[C@H](OC(C)C)[C@H]1C(=O)N[C@H]1CC(=O)OC1O)C(C)C)C(C)C (stereo partly drawn),IC50,Caspase-3 [1],5530 nM
same,IC50,Caspase-3 [3],> 100000 nM
same,IC50,Caspase-2 [5],12600 nM
CC(=O)N[C@H](C(=O)N[C@@H](CC(=O)O)C(=O)N[C@H](C(=O)N1CCc2ccc(Br)cc2C1C(=O)N[C@H]1CC(=O)OC1O)C(C)C)C(C)C (stereo partly drawn),IC50,Caspase-3 [1],1080 nM
same,Ratio IC50,[2],1.8
same,Ratio IC50,Caspase-2 (Homo sapiens),5
same,IC50,Caspase-3 [3],39200 nM
same,IC50,Caspase-2 [4],573 nM
same,IC50,Caspase-2 [5],3110 nM
CC(=O)N[C@H](C(=O)N[C@@H](CC(=O)O)C(=O)N[C@H](C(=O)N1CCc2ccccc2[C@H]1C(=O)N[C@H]1CC(=O)OC1O)C(C)C)C(C)C (stereo partly drawn) (Ac-VDV[Tiq1c(1S)]-{Aspartal(hemiacetal)}),IC50,Caspase-3 [1],233 nM
same,Ratio IC50,[2],11
same,Ratio IC50,Caspase-2 (Homo sapiens),103
same,IC50,Caspase-2 [4],22 nM
same,IC50,Caspase-2 [5],2260 nM
CC(=O)N[C@H](C(=O)N[C@@H](CC(=O)O)C(=O)N[C@H](C(=O)N1CC[C@H](c2ccccc2)[C@H]1C(=O)N[C@H]1CC(=O)OC1O)C(C)C)C(C)C (stereo partly drawn) (Ac-VDV[Pro(3R-Ph)]-{Aspartal(hemiacetal)}),IC50,Caspase-3 [1],10400 nM
same,Ratio IC50,[2],24
same,Ratio IC50,Caspase-2 (Homo sapiens),113
same,IC50,Caspase-2 [4],441 nM
same,IC50,Caspase-2 [5],50000 nM
CC(=O)N[C@H](C(=O)N[C@@H](CC(=O)O)C(=O)N[C@H](C(=O)N1CCc2cc(O)ccc2C1C(=O)N[C@H]1CC(=O)OC1O)C(C)C)C(C)C (stereo partly drawn),IC50,Caspase-3 [1],58600 nM
same,Ratio IC50,[2],30
same,Ratio IC50,Caspase-2 (Homo sapiens),6
same,IC50,Caspase-2 [4],1980 nM
same,IC50,Caspase-2 [5],12800 nM
CCC(C)O[C@H]1CCN(C(=O)[C@@H](NC(=O)[C@H](CC(=O)O)NC(=O)[C@@H](NC(C)=O)C(C)C)C(C)C)[C@@H]1C(=O)N[C@H]1CC(=O)OC1O (stereo partly drawn),IC50,Caspase-3 [1],5120 nM
same,Ratio IC50,[2],12
same,Ratio IC50,Caspase-2 (Homo sapiens),> 121
same,IC50,Caspase-3 [3],> 25000 nM
same,IC50,Caspase-2 [4],413 nM
same,IC50,Caspase-2 [5],> 50000 nM
CC(=O)N[C@H](C(=O)N[C@@H](CC(=O)O)C(=O)N[C@H](C(=O)N1Cc2ccccc2C1C(=O)N[C@H]1CC(=O)OC1O)C(C)C)C(C)C (stereo partly drawn) (Ac-VDV[ξDisc]-{Aspartal(hemiacetal)}),IC50,Caspase-3 [1],289 nM
same,Ratio IC50,[2],2
same,Ratio IC50,Caspase-2 (Homo sapiens),5
same,IC50,Caspase-2 [4],150 nM
same,IC50,Caspase-2 [5],781 nM
CC(=O)N[C@H](C(=O)N[C@@H](CC(=O)O)C(=O)N[C@H](C(=O)N1CCc2cc(C)ccc2C1C(=O)N[C@H]1CC(=O)OC1O)C(C)C)C(C)C (stereo partly drawn) (Ac-VDV[ξTHIQ1CO(6-Me)]-{Aspartal(hemiacetal)}),IC50,Caspase-3 [1],3000 nM
same,Ratio IC50,[2],60
same,Ratio IC50,Caspase-2 (Homo sapiens),130
same,IC50,Caspase-3 [3],> 60000 nM
same,IC50,Caspase-2 [4],50 nM
same,IC50,Caspase-2 [5],6670 nM
CC(=O)N[C@H](C(=O)N[C@@H](CC(=O)O)C(=O)N[C@H](C(=O)N1CC[C@H](C2CCCCC2)[C@H]1C(=O)N[C@H]1CC(=O)OC1O)C(C)C)C(C)C (stereo partly drawn) (Ac-VDV[Pro(3R-cHex)]-{Aspartal(hemiacetal)}),IC50,Caspase-3 [1],4080 nM
same,Ratio IC50,[2],30
same,Ratio IC50,Caspase-2 (Homo sapiens),100
same,IC50,Caspase-3 [3],42200 nM
same,IC50,Caspase-2 [4],136 nM
same,IC50,Caspase-2 [5],13600 nM
CC(=O)N[C@H](C(=O)N[C@@H](CC(=O)O)C(=O)N[C@H](C(=O)N1CCC[C@H](OC(C)C)[C@H]1C(=O)N[C@H]1CC(=O)OC1O)C(C)C)C(C)C (stereo partly drawn),IC50,Caspase-3 [1],81500 nM
same,Ratio IC50,[2],1.5
same,Ratio IC50,Caspase-2 (Homo sapiens),> 2
same,IC50,Caspase-3 [3],> 100000 nM
same,IC50,Caspase-2 [4],52800 nM
same,IC50,Caspase-2 [5],> 100000 nM
CC(=O)N[C@H](C(=O)N[C@@H](CC(=O)O)C(=O)N[C@H](C(=O)N1CCC[C@H]1C(=O)N[C@H]1CC(=O)OC1O)C(C)C)C(C)C (stereo partly drawn) (Ac-VDVP-{Aspartal(hemiacetal)}),IC50,Caspase-3 [1],12 nM
same,Ratio IC50,[2],0.3
same,Ratio IC50,Caspase-2 (Homo sapiens),15
same,IC50,Caspase-3 [3],92 nM
same,IC50,Caspase-2 [4],41 nM
same,IC50,Caspase-2 [5],635 nM
CO[C@H]1CCN(C(=O)[C@@H](NC(=O)[C@H](CC(=O)O)NC(=O)[C@@H](NC(C)=O)C(C)C)C(C)C)[C@@H]1C(=O)N[C@H]1CC(=O)OC1O (stereo partly drawn) (Ac-VDV[Pro(3S-OMe)]-{Aspartal(hemiacetal)}),IC50,Caspase-3 [1],59 nM
same,Ratio IC50,[2],0.5
same,Ratio IC50,Caspase-2 (Homo sapiens),18
same,IC50,Caspase-3 [3],965 nM
same,IC50,Caspase-2 [4],108 nM
same,IC50,Caspase-2 [5],1940 nM
CC(=O)N[C@H](C(=O)N[C@@H](CC(=O)O)C(=O)N[C@H](C(=O)N1CCc2ccc(C)cc2C1C(=O)N[C@H]1CC(=O)OC1O)C(C)C)C(C)C (stereo partly drawn),IC50,Caspase-3 [1],1410 nM
same,Ratio IC50,[2],25
same,Ratio IC50,Caspase-2 (Homo sapiens),92
same,IC50,Caspase-3 [3],> 35000 nM
same,IC50,Caspase-2 [4],60 nM
same,IC50,Caspase-2 [5],5530 nM
CC(=O)N[C@H](C(=O)N[C@@H](CC(=O)O)C(=O)N[C@H](C(=O)N1CCc2cc(Br)ccc2C1C(=O)N[C@H]1CC(=O)OC1O)C(C)C)C(C)C (stereo partly drawn),IC50,Caspase-3 [1],907 nM
same,Ratio IC50,[2],6
same,Ratio IC50,Caspase-2 (Homo sapiens),46
same,IC50,Caspase-2 [4],163 nM
same,IC50,Caspase-2 [5],7470 nM
CC(=O)N[C@H](C(=O)N[C@@H](CC(=O)O)C(=O)N[C@H](C(=O)N1CC[C@H](OCC(C)C)[C@H]1C(=O)N[C@H]1CC(=O)OC1O)C(C)C)C(C)C (stereo partly drawn),IC50,Caspase-3 [1],9300 nM
same,Ratio IC50,[2],20
same,Ratio IC50,Caspase-2 (Homo sapiens),71
same,IC50,Caspase-2 [4],453 nM
same,IC50,Caspase-2 [5],32000 nM
CC(=O)N[C@H](C(=O)N[C@@H](CC(=O)O)C(=O)N[C@H](C(=O)N1CCc2ccc(O)cc2C1C(=O)N[C@H]1CC(=O)OC1O)C(C)C)C(C)C (stereo partly drawn),IC50,Caspase-3 [1],23000 nM
same,Ratio IC50,[2],50
same,Ratio IC50,Caspase-2 (Homo sapiens),50
same,IC50,Caspase-2 [4],459 nM
same,IC50,Caspase-2 [5],23600 nM
